Compound activity deposited in PubChem BioAssay by several laboratories.
Hits are enriched below; roughly 1.8% of the tested compounds scored in any of these assays.
Jurkat NFkB inh – inhibitors of induced NF-kB luciferase reporter, primary screen, TCR NF-kB activation inhibitor project, cell-based, luminescence, uHTS; Jurkat, PMA/ionomycin-induced NF-kB luciferase reporter; inhibition, % at 4 µM; 0.53% of 330,000 active; AID 435003, 2010; in the data active = inhibition above about 50%
697 NFkB inh – inhibitors of PMA/ionomycin-induced NF-kB reporter, 697 cells, primary screen, B-cell NF-kB inhibitor project, cell-based, luminescence, uHTS; 697 B-cell NF-kB luciferase reporter, 16 h; 0.33% of 330,000 active; inhibition, % at 4 µM; AID 435022, 2010; in the data active = inhibition above about 35%
GalR3 antagonist – GalR3 antagonists in HEK293 cells, primary screen, cell-based, fluorescence readout. Galanin receptor type 3 (Homo sapiens), O60755. HEK293 GalR3-CNG cAMP membrane potential fluorescence; galR3 body fused to GalR1 C-terminus. AID 651719, 2012. inhibition, % at 3 µM. 0.44% of 360,000 active;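 active = inhibition above the screen-wide average plus 3 SD, cut at about 13% in these data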;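 also: forskolin and galanin both at EC90 stimulate the cells; cAMP rise reported by CNG channel membrane potential dye signal; 0% = forskolin plus galanin with DMSO and 100% = forskolin alone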
Target sequence (O60755 1-299 limits assumed): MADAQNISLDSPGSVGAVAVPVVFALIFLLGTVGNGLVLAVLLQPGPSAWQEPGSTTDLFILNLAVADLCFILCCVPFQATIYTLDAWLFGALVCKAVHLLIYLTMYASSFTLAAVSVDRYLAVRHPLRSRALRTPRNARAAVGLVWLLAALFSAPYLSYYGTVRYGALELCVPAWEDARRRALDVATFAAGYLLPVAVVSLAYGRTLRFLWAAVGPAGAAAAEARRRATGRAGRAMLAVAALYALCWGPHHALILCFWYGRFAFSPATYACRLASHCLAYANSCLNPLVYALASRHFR
Gli-Sufu antag – Gli-Sufu pathway antagonists, primary screen, luciferase luminescence, Sufu-KO-LIGHT cells, uHTS. 0.74% of 340,000 active. AID 588413, 2011. Sufu-KO-LIGHT fibroblasts, Gli luciferase reporter luminescence. inhibition, % at 5 µM;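 active = inhibition above about 55%, limit read from the data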;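 also: 0% = DMSO-treated cells and 100% = wells with medium but no cells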
NR2E3 ag-1 – NR2E3 agonists in two-hybrid cells, primary screen, cell-based, luminescence, CHO-S, Gal4-NCOR/VP16-NR2E3 | Photoreceptor-specific nuclear receptor (Homo sapiens), Q9Y5X4 | luciferase | inhibition of corepressor binding, % at 3.98 µM | 0.35% of 360,000 active;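 active = inhibition above the mean of all tested compounds plus 3 SD, cut at about 70% in these data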;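 also: 0% = DMSO with NR2E3 transfected cells and 100% = cells lacking NR2E3 construct; higher means lower luciferase signal from less NR2E3 corepressor binding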
Target sequence (Q9Y5X4 whole entry, looked up, the tested form may be a part): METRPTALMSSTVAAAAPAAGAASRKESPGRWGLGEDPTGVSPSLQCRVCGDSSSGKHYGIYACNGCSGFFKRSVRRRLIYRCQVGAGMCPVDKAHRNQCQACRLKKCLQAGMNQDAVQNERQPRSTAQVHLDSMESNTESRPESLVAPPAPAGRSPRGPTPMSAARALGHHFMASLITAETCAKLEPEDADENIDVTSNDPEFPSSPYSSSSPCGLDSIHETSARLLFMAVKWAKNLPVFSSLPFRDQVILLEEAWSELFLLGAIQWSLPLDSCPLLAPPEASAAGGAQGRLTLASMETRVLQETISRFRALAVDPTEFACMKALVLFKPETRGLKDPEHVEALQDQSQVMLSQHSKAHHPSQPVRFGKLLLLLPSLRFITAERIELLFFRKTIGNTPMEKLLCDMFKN
NR2E3 ag-2 – inhibitors of NR2E3-RetCOR corepressor binding, primary screen, NR2E3 agonist project, biochemical, TR-FRET, GST-NR2E3, biotin-RetCOR; 1536-well; inhibition of corepressor binding, % at 4.78 µM; 0.12% of 320,000 active; Photoreceptor-specific nuclear receptor (Homo sapiens), Q9Y5X4;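 active = percent inhibition above the cutoff of mean plus 3 SD of all tested compounds, set per screening campaign, cut at about 20% in these data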;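 also: 0% = DMSO wells and 100% = biotin wells as full block of FRET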
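System: GST-tagged NR2E3 plus biotinylated RetCOR corepressor; Amount: 1.35 nM GST-tagged NR2E3 final; Dosing: single nominal compound dose of 4.8 µM; Schedule: 5 h incubation at 4 °C; Technique: TR-FRET with europium anti-GST and streptavidin-D2, 340 nm excitation; Controls: biotin wells as high control, 0.6% DMSO wells as low control.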
Jurkat NFkB conf – PMA/ionomycin-induced NF-kB reporter inhibitors, Jurkat retest, confirmation, T-cell NF-kB inhibitor project, cell-based, luminescence, single concentration; shares compounds with Jurkat NFkB inh; Jurkat NF-kB luciferase, 16 h; inhibition, % at 4 µM; 27% of 2,700 active;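 active = inhibition reaching about 45% at 4 µM in either replicate, limit read from the data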;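 also: plate controls were PMA/ionomycin stimulated DMSO wells for no effect and unstimulated DMSO wells for full effect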
* = called active by the depositor; nt = no result given.

SMILES | Jurkat NFkB inh | 697 NFkB inh | GalR3 antagonist | Gli-Sufu antag | NR2E3 ag-1 | NR2E3 ag-2 | Jurkat NFkB conf
CCOC(=O)c1ccc(NC(=O)N2CCc3ccccc32)cc1 | -157 | -92 | -9 | -55 | -144 | 1 | -93
COC(=O)Cc1nnn2c1[C@H](C)[C@H](C(C)(C)C)OCC2 | nt | nt | -2 | nt | nt | nt | nt
O=[N+]([O-])c1cccc(-c2cc3cccc[n+]3cc2-c2cccc([N+](=O)[O-])c2)c1 | 1 | -35 | -2 | 9 | -6 | 1 | nt
COc1cc(OC)c(NC(=O)C(Sc2nc(C)cc(C)c2C#N)c2ccccc2)cc1Cl (configuration not stated) | nt | nt | -6 | nt | nt | nt | nt
COc1ccc(-c2csc(-c3cccs3)n2)c(OC)c1 | -186 | -119 | -4 | -111 | -151 | -2 | -131
Cc1ccc(-n2nc3ccc(N)cc3n2)cc1 | -106 | -80 | -2 | -43 | -96 | 4 | nt
Nc1ccn([C@@H]2O[C@H](C(=O)N[C@H](Cc3ccccc3)C(=O)N3CCSC3)[C@@H](O)[C@H]2O)c(=O)n1 | nt | nt | -4 | nt | nt | nt | nt
COc1ccc(NC(=O)C(=O)NCCC2CCCCN2S(=O)(=O)c2ccc(F)cc2)cc1 (configuration not stated) | 60* | -39 | -7 | 18 | -44 | -2 | 23
Cc1ccc(C(=O)Nc2nc3ccccc3s2)s1 | -211 | -156 | -8 | -97 | -152 | 0 | -109
CCOC(=O)C1CCN(S(=O)(=O)c2c(Cl)ccc3nonc23)CC1 | 72* | -2 | -3 | nt | -4 | -3 | 40
COC(=O)c1ccc(-c2ccc(Cl)cc2)nc1C | -172 | -181 | -5 | -102 | -158 | 1 | -95
O=C(Nc1ccc2c(c1)CCC2)c1cccc(OC(F)F)c1 | -193 | -189 | -3 | -77 | -215 | 2 | -108
CCCCCCCCN1C(=O)[C@@H](CC(=O)NCCCCc2ccccc2)C[C@@]2(C(=O)OC)C1=C[C@H](C1CCCC1)O[C@@H]2C | nt | nt | -3 | nt | nt | nt | nt
Fc1ccccc1-c1nc(-c2ccc(Cl)cc2)no1 | -176 | -247 | -2 | -125 | -41 | 5 | -76
COc1cc(/C=C(\C#N)C(=O)Nc2cccc(C(=O)O)c2)ccc1OCc1ccc(Cl)cc1 | -229 | -5 | -9 | -104 | -105 | -2 | -130
Cc1cc(C)c2sc(NC(=O)C3=COCCO3)nc2c1 | -170 | -163 | -4 | -106 | -224 | 3 | 10
Nc1ncn(C2O[C@H](CO)[C@@H](O)[C@H]2O)c(=O)n1 (some centres not stated) | 82* | -145 | nt | nt | nt | 0 | 90*
CCCCCCn1c(=O)[nH]c2c(c1=O)CCC2 | -2 | -1 | -1 | 4 | -19 | 0 | nt
COc1ccc2[nH]c(=O)c(CN(Cc3cccs3)S(=O)(=O)c3c(C)ccc4nsnc34)cc2c1 | 57* | -51 | -1 | 6 | 9 | 2 | 27
O=S1(=O)C=CC(Nc2cccc(Cl)c2)C1 (configuration not stated) | 50* | 12 | -3 | -1 | 1 | 1 | 18
O=C(Nc1nnc([C@H]2C[C@H](O)[C@@H](CO)O2)s1)c1cccc(Oc2ccccc2)c1 | nt | nt | -3 | nt | 7 | nt | nt
COC(=O)[C@]12C[C@H](CC(=O)N3CCOCC3)C(=O)N(CCc3ccc(OC)c(OC)c3)C1=C[C@H](C(C)(C)C)O[C@@H]2C | nt | nt | -8 | nt | nt | nt | nt
O=c1c2c(C(F)(F)F)cc(C(F)(F)F)nc2[nH]n1-c1ccccc1 | -3 | 30 | -5 | 0 | -24 | 0 | nt
Cc1ccc2cc(CN(Cc3cccs3)Cc3nnnn3CC3CCCO3)c(=O)[nH]c2c1 (configuration not stated) | -5 | 20 | -7 | 1 | -25 | -3 | nt
CC(C)[C@H](NC(=O)C1CC1)C(=O)N1CCC[C@H]1C(=O)NCCc1ccccc1Cl | nt | nt | -4 | nt | nt | nt | nt
SMILES | Jurkat NFkB inh | 697 NFkB inh | GalR3 antagonist | Gli-Sufu antag | NR2E3 ag-1 | NR2E3 ag-2 | Jurkat NFkB conf
CCOc1cc(/C=C/c2cc(C(F)(F)F)[nH]c(=O)n2)ccc1O | 2 | 12 | -1 | 11 | 16 | 2 | nt
Nc1cc2c(cc1[N+](=O)[O-])OCCOCCOCCO2 | 8 | 28 | -3 | 3 | 6 | -1 | nt
Cc1cc(C)cc(C(=O)Nc2ccc(N3CCCC3)cc2)c1 | -160 | -128 | -8 | -90 | -112 | -3 | 1
CCNC(=S)N(CCc1ccccc1C)Cc1cc2cc(OC)c(OC)cc2[nH]c1=O | -2 | -10 | -5 | 2 | -24 | -2 | nt
CCOC(=O)c1c(-c2ccccc2)oc2ccc(OCC(O)CNCCN(C)C)cc12 (configuration not stated) | 56* | 7 | -11 | 14 | 6 | 5 | 13
Cc1ccccc1-c1nnc(SCc2ccccc2F)o1 | -153 | -188 | -5 | -132 | -112 | -2 | -74
NC(=S)N=Nc1c(O)n(CCCl)c2ccccc12 | 1 | 21 | -1 | 18 | 2 | 4 | nt
Cn1c(=O)c2c(nc(NCc3ccco3)n2C)n(C)c1=O | -4 | 6 | -8 | -2 | 10 | 1 | nt
Nc1ccc(-c2nc3ncccc3o2)cc1 | -33 | -30 | -4 | -31 | -24 | 3 | nt
COc1cc(/C=C2/SC(=Nc3ccc(O)cc3)NC2=O)cc(OC)c1O | 26 | -7 | 5 | 0 | 11 | 4 | nt
CCc1ccc(OC(=O)Nc2ccccc2)cc1 | -6 | -85 | -11 | -59 | -124 | nt | nt
O=C(CSCc1ccccc1Cl)Nc1ccc2c(c1)OCCO2 | -162 | -32 | -4 | 5 | -10 | -3 | -89
O=C(O)c1ccc(-c2ccc(-c3ccccc3)cc2)s1 | 61* | -73 | nt | nt | -151 | -1 | 46
N=C1/C(=C/c2ccc(-c3cccc(C(=O)O)c3)o2)C(=O)N=C2SC=C(c3ccccc3)N12 | 12 | -7 | 0 | 11 | -59 | 3 | nt
Cn1nnc(-c2ccc(OCc3ccccc3F)cc2)n1 | -169 | -174 | -7 | -127 | -136 | -1 | -88
O=C(NNC(=S)NC(=O)c1ccccc1[N+](=O)[O-])c1ccccc1[N+](=O)[O-] | 16 | 10 | -10 | 5 | -13 | 1 | nt
CCCCCCCCN1C(=O)[C@@H](CC(=O)N2CCN(C(=O)OCC)CC2)C[C@@]2(C(=O)OC)C1=C[C@H](C(C)(C)C)O[C@@H]2C | nt | nt | -5 | nt | nt | nt | nt
O=C(Nc1ccc(Cl)cc1)Nc1ccc2c(c1)OCO2 | -151 | -99 | -2 | -87 | -132 | 1 | -32
NS(=O)(=O)c1ccc2nc(NC(=O)Nc3ccccc3F)sc2c1 | -164 | -224 | -6 | -97 | -92 | 4 | -112
C(=N\NC1=Nc2cccc3cccc1c23)/c1ccccc1 | -167 | -181 | 0 | -78 | -169 | -1 | -112
